# Reference: PMC5520516 (British Journal of Cancer, 2017)
# Structures can show the parent of a compound that is named as a salt. Where two headings read alike, the source gives them in different places.
# Legend:
# [1] = tested on: NCI 60-cell line panel (60 human tumour cell lines); details: cited from earlier work
# [2] = cited from earlier work
# [3] = at 30 min; ref Burger et al, 2007; cited from earlier work
# [4] = tested on: two human renal cell cancer HTXs, a breast cancer HTX and a murine syngeneic colon cancer; details: P<0.01; ref Burger et al, 2007; cited from earlier work
# [5] = tested on: well-vascularised breast cancer HTX; assay: Antitumour activity in well-vascularised breast cancer HTX; format: in vivo, human; details: for antitumour activity at tolerated doses / antitumour activity at toxic dose levels: SD, i.p.
# microtubules = details: ref Bonezzi et al, 2009; cited from earlier work
# endothelial cell = details: in vitro; ref Bonezzi et al, 2009; cited from earlier work
# tumour blood vessels = details: in vivo; ref Bonezzi et al, 2009; cited from earlier work
# [6] = tested on: NCI 60-cell line panel (60 human tumour cell lines); assay: NCI in vitro 60-cell line screen; format: cell-based
# Method in brief: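 Test compounds were run in each of the 60 human tumour cell lines for 48 h of drug exposure. The data were summarised as a mean graph with COMPARE analysis.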
# [7] = Pre-formulation / solubility; format: physicochemical
# [8] = tested on: doxorubicin-resistant, oestrogen receptor negative human breast cancer xenograft MT-3/ADR; assay: Antitumour activity in MT-3/ADR xenograft; format: in vivo
# advanced cancer = details: phase I, ref Seckl et al, 2012, cited from earlier work
# [9] = ref Bradshaw and Westwell, 2004
compound,measurement,setting,value
Cc1cc(-c2nc3cc(F)ccc3s2)ccc1N [5F 203],GI50,"[1]; NCI 60-cell line screen, ref Bradshaw and Westwell, 2004",low nanomolar
same,selectivity in NCI 60-cell line screen,[1]; [9],selectivity against breast and ovarian cancer sub-panels
"COc1ccc(/C=C\c2cc(OC)c(OC)c(OC)c2)cc1O [Combretastatin A-4, reference compound]",solubility,"[2]; ref Dark et al, 1997, Tozer et al, 2002",poorly soluble
COc1ccc(C2=CN3C(=O)c4cc(OC)c(OC)cc4N=C[C@@H]3C2)cc1 [DRH-417],IC50,"[1]; read-out: mean IC50, NCI 60-cell line panel, ref Burger et al, 2007",3 nM
same,peak plasma concentration,[3],171 nM
same,antitumour activity in vivo,[4],marked activity
COc1ccc(-c2cncn2-c2cc(OC)c(OC)c(OC)c2)cc1 [NSC733436],antitumour activity at tolerated doses,[5],moderate
same,antitumour activity at toxic dose levels,[5],more pronounced
same,effect on microtubules,microtubules,disorganised microtubules
same,effect on endothelial cell morphology and capillary formation,endothelial cell,selectively affected endothelial cell morphology and capillary formation
same,blood vessel shutdown and tumour necrosis,tumour blood vessels,caused blood vessel shutdown and tumour necrosis
COc1ccc(-c2cncn2-c2cc(OC)c(OC)c(OC)c2)cc1F [NSC736359],antitumour activity at tolerated doses,[5],moderate
same,antitumour activity at toxic dose levels,[5],more pronounced
same,effect on microtubules,microtubules,disorganised microtubules
same,effect on endothelial cell morphology and capillary formation,endothelial cell,selectively affected endothelial cell morphology and capillary formation
same,blood vessel shutdown and tumour necrosis,tumour blood vessels,caused blood vessel shutdown and tumour necrosis
COc1cc(-n2cncc2-c2ccc3ccccc3c2)cc(OC)c1OC [NSC736992],antitumour activity at tolerated doses,[5],moderate
same,antitumour activity at toxic dose levels,[5],more pronounced
same,effect on microtubules,microtubules,disorganised microtubules
same,effect on endothelial cell morphology and capillary formation,endothelial cell,selectively affected endothelial cell morphology and capillary formation
same,blood vessel shutdown and tumour necrosis,tumour blood vessels,caused blood vessel shutdown and tumour necrosis
COc1ccc2c(c1)[nH]c(=O)c1c3ccccc3cn21 [NSC 734237],differential activity,[6],"reasonable, but inconclusive"
same,solubility,[7],quite insoluble
same,antitumour activity at the MTD,"[8]; MTD, i.p., d8–12, 15–19",significant activity
same,antitumour activity,"[8]; i.p., d8–12, 15–19",dose-dependent antitumour activity
same,CD31+ microvessel density (immunohistochemistry),[8]; in vivo,dose-dependent reduction
same,Ki-67 staining (immunohistochemistry),[8]; in vivo,dose-dependent reduction
Cc1cc(-c2nc3cc(F)ccc3s2)ccc1NC(=O)[C@@H](N)CCCCN.Cl.Cl [Phortress],water solubility,[2]; [9],water-soluble
same,MTD,advanced cancer; preliminary data,not reached
same,tolerability,advanced cancer; preliminary data,well tolerated
same,patients classified as having stable disease,advanced cancer; Thirty-three per cent of the patients,14/42
COc1cc(-n2cncc2-c2ccc3ccccc3c2)cc(OC)c1OC [water-soluble salt of NSC736992],density (size and number) of CD31+ blood vessels,[5]; alone or in combination,not affected
same,efficacy in combination with carboplatin or taxol,[5]; combination with carboplatin or taxol,not increased
same,efficacy (additional studies),"[5]; same HTX, also with other treatment schedules",moderate to borderline
